The IC50 is the concentration at which inhibition is half-maximal. Broadly, the half-life is the time in which the quantity being followed falls by half. High values mean slow loss, low ones fast loss. As usually defined, the Cmax is the highest concentration seen after dosing. The term AUC denotes concentration integrated over time. By bioavailability is commonly meant the share of a dose that reaches the circulation, judged against a reference dose that is usually intravenous. The term inhibition denotes the relative decrease from the control value, in per cent.

The species entered for series [1] is Homo sapiens. Nature of the series: In vitro protein binding in human serum at 5 ug/ml. It counts as ADME. Put shortly: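 Samples were incubated 30 min at room temperature, then ultrafiltered through a 30 000 MW cutoff device at 2000g for 25 min at room temperature. Free drug in the filtrate was quantified by HPLC.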
Series [2] is filed under the species Homo sapiens. Briefly: Inhibition of interleukin-2 (IL-2) synthesis in human whole blood stimulated by PMA/ionomycin. In kind it is functional. Put shortly: (§1)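 Heparinized human whole blood was added to serially diluted compound and stimulated with a PMA (50 ng/mL) plus ionomycin mixture. After 24 h, plasma was collected by centrifugation and IL-2 was measured by in-house ELISA.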

A short description of series [3]: Half-life in rat at 4 mpk upon peroral administration. In kind it is ADME, organism-based. The note with it: in vivo, po, 4 mg/kg.
Series [4] in a line: Maximum concentration in rat at 4 mpk upon peroral administration. Particulars: in vivo, po, 4 mg/kg. Details: dose 4 mpk, route oral. It counts as ADME, organism-based.
Series [5] in a line: Area under curve in rat at 4 mpk upon peroral administration. In kind it is ADME, organism-based. The note with it: in vivo, po, 4 mg/kg.
Series [6] can be described thus: Oral bioavailability in rat (dose 4 mg/kg). In kind it is ADME, organism-based. The note with it: in vivo.
Series [7] in a line: Bronchoalveolar lavages was collected after 6 hr in an ascaris-induced nonhuman primate model of asthma at 30 mg/kg dose (for IL-5). It counts as functional. An outline of the steps:
(§2)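 Ascaris-induced asthma model in nonhuman primates. Dosing by oral gavage at -26, -2 and +22 h relative to antigen inhalation. Bronchoalveolar lavage was taken at day -5 (baseline), at +6 h for IL-5, IL-8 and eotaxin, and at +48 h for eosinophil influx. Data are mean percentage inhibition versus crossover vehicle control, with paired t-test.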

Series [8] can be described thus: Bronchoalveolar lavages was collected after 6 hr in an ascaris-induced nonhuman primate model of asthma at 30 mg/kg dose (for IL-8). In kind it is functional. Put shortly: as §2
Series [9] is described as follows: Resistance evaluated in an ascaris-induced nonhuman primate model of asthma after 6 hour at 30 mg/kg dose. In kind it is functional. An outline of the steps: (§3)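 Antigen (Ascaris) inhalation challenge in nonhuman primates, with oral gavage dosing at -26, -2 and +22 h relative to inhalation. Respiratory system resistance was measured at baseline, at +10 min (immediate response) and at +6 h (late phase). Data are mean percentage inhibition versus crossover vehicle control, with paired t-test.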

Series [10] can be described thus: Bronchoalveolar lavages was collected after 6 hr in an ascaris-induced nonhuman primate model of asthma at 30 mg/kg dose (for eotaxin). It counts as functional. Put shortly: as §2
Series [11] in a line: Resistance evaluated in an ascaris-induced nonhuman primate model of asthma after 10 min at 30 mg/kg dose. In kind it is functional. Put shortly:
as §3

Series [12] in a line: Bronchoalveolar lavages was collected after 48 hr in an ascaris-induced nonhuman primate model of asthma (for eosinophil influx, eos) at 25 mg/kg dose. It counts as functional. The note with it: dose 30 mg/kg; in the assay text read “30 mg/kg” for “25 mg/kg”. An outline of the steps:
as §2

The species entered for series [13] is Homo sapiens. Nature of the series: Tested for interleukin-2 (IL-2) synthesis inhibition in human whole blood stimulated by PMA/ionomycin. It counts as functional. An outline of the steps: as §1
Series [14] can be described thus: Resistance evaluated in an ascaris-induced nonhuman primate model of asthma after 6 hour at 25 mg/kg dose. In kind it is functional. Put shortly:
as §3

Series [15] in a line: Bronchoalveolar lavages was collected after 6 hr in an ascaris-induced nonhuman primate model of asthma at 25 mg/kg dose (for IL-5). In kind it is functional. Put shortly:
as §2

Series [16] in a line: Bronchoalveolar lavages was collected after 6 hr in an ascaris-induced nonhuman primate model of asthma at 25 mg/kg dose (for eotaxin). It counts as functional. An outline of the steps:
as §2

The nature of series [17]: Bronchoalveolar lavages was collected after 48 hr (for eosinophil influx, eos) at 25 mg/kg dose. It counts as functional. An outline of the steps:
as §2

Series [18] can be described thus: Bronchoalveolar lavages was collected after 6 hr in an ascaris-induced nonhuman primate model of asthma at 1 mg/kg dose (for IL-5). In kind it is functional. Put shortly: as §2
A short description of series [19]: Inhibition of eosinophil influx in bronchoalveolar lavage after 48 hr at 1 mg/kg dose.
Series [20] in a line: Bronchoalveolar lavages was collected after 6 hr in an ascaris-induced nonhuman primate model of asthma at 1 mg/kg dose (for eotaxin). In kind it is functional. Put shortly:
as §2

Series [21] can be described thus: Resistance evaluated in an ascaris-induced nonhuman primate model of asthma after 10 min at 1 mg/kg dose. It counts as functional. Put shortly: as §3
The nature of series [22]: Bronchoalveolar lavages was collected after 6 hr in an ascaris-induced nonhuman primate model of asthma at 1 mg/kg dose (for IL-8). It counts as functional. Put shortly:
as §2

Series [23] is described as follows: Resistance evaluated in an ascaris-induced nonhuman primate model of asthma after 6 hour at 1 mg/kg dose. In kind it is functional. Put shortly: as §3

`O=C(Nc1ccc(-n2nc(C(F)(F)F)cc2C(F)(F)F)cc1)c1ccc(Cl)cc1` came in with a Binding in the series listed under Homo sapiens [1] of 99.9%. Moreover, 6030 nM corresponded to half-maximal inhibition in the series listed under Homo sapiens [2] (IC50).
On the same counts, the results for `O=C(Nc1ccc(-n2nc(C(F)(F)F)cc2C(F)(F)F)cc1)c1cc(F)ccc1F` are 99.9% and 372 nM.
In series [3], `CSc1cc(C(F)(F)F)nn1-c1ccc(NC(=O)c2ccncc2F)cc1` gave a half-life of 5.2 h. This molecule also had a Cmax in series [4] of 870 ng/mL. Besides, in [5], the AUC came to 7790 ng·h/mL. Besides, the bioavailability in [6] amounted to 63%. Further, half-maximal inhibition in the series filed under Homo sapiens [2] (IC50) required 944 nM.
`Cc1noc(C)c1C(=O)Nc1ccc(-n2nc(C(F)(F)F)cc2C(F)(F)F)cc1` gave a Binding in the series listed under Homo sapiens [1] of 99.6%. The IC50 in the series listed under Homo sapiens [2] came out at 1980 nM.
For `N#Cc1cc(C(F)(F)F)nn1-c1ccc(NC(=O)c2ccccc2F)cc1`, the half-life in series [3] is 6.2 h. For the same molecule, the concentration in [4] peaked (Cmax) at 280 ng/mL. For the same molecule, in series [5], the AUC was 3240 ng·h/mL. Further, the bioavailability in series [6] was determined as 31%. For the same molecule, the IC50 in the series filed under Homo sapiens [2] was found to be 304 nM.
On the same counts, the results for `O=C(Nc1ccc(-n2nc(C(F)(F)F)cc2[N+](=O)[O-])cc1)c1ccncc1F` are 1.7 h, 220 ng/mL, 310 ng·h/mL, 18% and 440 nM.
As for `O=C(Nc1ccc(-n2nc(C(F)(F)F)cc2C(F)(F)F)cc1)c1ccccc1Cl`, the Binding in the series listed under Homo sapiens [1] is listed as 99.9%. In the series listed under Homo sapiens [2], this molecule returned an IC50 of 914 nM.
The molecule `O=C(Nc1ccc(-n2nc(C(F)(F)F)cc2C(F)(F)F)cc1)c1cccc(F)c1F` showed a Binding in the series listed under Homo sapiens [1] of 99.9%. The same molecule came in with an IC50 in the series listed under Homo sapiens [2] of 405 nM.
Taken in the same sequence, the figures for `O=C(Nc1ccc(-n2nc(C(F)(F)F)cc2C(F)(F)F)cc1)c1ccncc1F` were 99.7% and 496 nM.
Taken in the same sequence, the figures for `O=C(Nc1ccc(-n2nc(C(F)(F)F)cc2C(F)(F)F)cc1)c1cc(F)cc(F)c1F` were 99.9% and 1470 nM.
In the case of `O=C(Nc1ccc(-n2nc(C(F)(F)F)cc2OC(F)F)cc1)c1ccncc1F`, the inhibition amounted to 73% in [7]; 69% in [8]; 69% in [9]; 56% in series [10]; 61% in series [11]; 185% in series [12]. This molecule also showed a half-life in series [3] of 6.8 h. Also, the Cmax in series [4] stood at 610 ng/mL. The same molecule showed an AUC in [5] of 7750 ng·h/mL. This molecule also had a bioavailability in series [6] of 74%. The molecule also returned an IC50 in the series filed under Homo sapiens [2] of 182 nM.
In [3], `COc1cc(C(F)(F)F)nn1-c1ccc(NC(=O)c2ccncc2F)cc1` had a half-life of 1 h. The same molecule gave a Cmax in [4] of 1480 ng/mL. In series [5], the AUC was found to be 3050 ng·h/mL. The molecule further showed a bioavailability in series [6] of 68%. In the series listed under Homo sapiens [2], the IC50 is 261 nM.
`Cc1nnsc1C(=O)Nc1ccc(-n2nc(C(F)(F)F)cc2C(F)(F)F)cc1`: the Binding in the series listed under Homo sapiens [1] is reported as 99.8%. In the series filed under Homo sapiens [2], this molecule registered an IC50 of 1740 nM.
On to `O=C(Nc1ccc(-n2[nH]c(C(F)(F)F)cc2=O)cc1)c1ccncc1F`, for which the inhibition in the series filed under Homo sapiens [13] was 16%.
On to `N#Cc1cc(C(F)(F)F)nn1-c1ccc(NC(=O)c2ccncc2F)cc1`, for which, in series [3], the half-life was 4.3 h. The same molecule showed a Cmax in [4] of 1090 ng/mL. Further, the AUC in series [5] came out at 10900 ng·h/mL. In [6], the bioavailability came to 78%. Moreover, in the series filed under Homo sapiens [2], the IC50 amounted to 240 nM.
As to `CC(=O)c1cc(C(F)(F)F)nn1-c1ccc(NC(=O)c2ccccc2F)cc1`, in [4], the concentration peaked (Cmax) at 120 ng/mL. Also, the AUC in series [5] was 1110 ng·h/mL. In series [6], this molecule had a bioavailability of 5%. The IC50 in the series listed under Homo sapiens [2] worked out at 1580 nM.
In [3], `O=C(Nc1ccc(-n2nc(C(F)(F)F)cc2Cl)cc1)c1ccncc1F` gave a half-life of 4.8 h. Also, the peak level in series [4] (Cmax) was 780 ng/mL. The same molecule gave an AUC in [5] of 11000 ng·h/mL. In series [6], this molecule came in with a bioavailability of 79%. Further, the IC50 in the series filed under Homo sapiens [2] worked out at 158 nM.
In the series filed under Homo sapiens [1], `O=C(Nc1ccc(-n2nc(C(F)(F)F)cc2C(F)(F)F)cc1)c1ccccc1F` gave a Binding of 99.9%. Further, in the series listed under Homo sapiens [2], half-maximal inhibition (IC50) required 2270 nM.
In [3], `O=C(Nc1ccc(-n2nc(C(F)(F)F)cc2Br)cc1)c1ccncc1F` gave a half-life of 7.2 h. Moreover, the Cmax in series [4] turned out to be 1040 ng/mL. In series [5], this molecule had an AUC of 16400 ng·h/mL. For the same molecule, the bioavailability in [6] worked out at 94%. Also, it took 288 nM to reach half-maximal inhibition in the series filed under Homo sapiens [2] (IC50).
As for `COc1cc(C(F)(F)F)nn1-c1ccc(NC(=O)c2ccccc2F)cc1`, the Cmax in series [4] was found to be 70 ng/mL. The molecule also gave an AUC in [5] of 970 ng·h/mL. The molecule also gave a bioavailability in [6] of 26%. In the series filed under Homo sapiens [2], this molecule showed an IC50 of 570 nM.
Turning to `O=C(Nc1ccc(-n2nc(C(F)(F)F)cc2C(F)(F)F)cc1)c1ccncc1`, in the series listed under Homo sapiens [1], the Binding was found to be 99.7%. For the same molecule, in the series filed under Homo sapiens [2], the IC50 worked out at 701 nM.
With `C/C=C/C[C@@H](C)[C@@H](O)[C@H]1C(=O)N[C@@H](CC)C(=O)N(C)CC(=O)N(C)[C@@H](CC(C)C)C(=O)N[C@@H](C(C)C)C(=O)N(C)[C@@H](CC(C)C)C(=O)N[C@@H](C)C(=O)N[C@H](C)C(=O)N(C)[C@@H](CC(C)C)C(=O)N(C)[C@@H](CC(C)C)C(=O)N(C)[C@@H](C(C)C)C(=O)N1C` [CYCLOSPORINE], the inhibition turned out to be 90% in [14], 92% in [15], 62% in series [16] and 137% in series [17].
Turning to `C[C@]12C=CC(=O)C=C1CC[C@@H]1[C@@H]2[C@@H](O)C[C@@]2(C)[C@H]1CC[C@]2(O)C(=O)CO` [PREDNISOLONE], the inhibition in series [18] stood at 94%; in series [19] it was 106%; in [20] it was 67%; in series [21] it was 24%; in [22], 9%; in [23], 57%.

Values taken from ChEMBL document CHEMBL1133605, “3,5-Bis(trifluoromethyl)pyrazoles: a novel class of NFAT transcription factor regulator” (J Med Chem, 2000).
